TbMetRS inhib = T. brucei MetRS inhibitors, primary screen, biochemical, luminescence; methionyl-tRNA synthetase (Trypanosoma brucei brucei); purified T. brucei MetRS, ATP depletion, Kinase-Glo luminescence; inhibition, % at 11.9 µM; hit rate 0.4% among 360,000; AID 624268, 2012;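 active = inhibition above a per-plate cutoff of the control wells' mean inhibition plus 3 SD, cut at about 5.5% in these data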;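 note: 0% = DMSO wells median and 100% = median of wells with control inhibitor compound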
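Material: T. brucei methionyl-tRNA synthetase, purified; reagent: substrates ATP, L-methionine and bulk Escherichia coli tRNA; dosing: 11.9 µM single point; timing: 15 min plus 2 h at 25 °C; detection: luminescence of leftover ATP; evaluation: % inhibition; control set: DMSO-only wells as low control; replicates: singlicate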
Bfl-1 A1 inh = caspase 3/7 activation in MEF A1-2A-BIM cells, primary screen, A1 inhibitor project, cell-based, luminescence, HTS; Caspase-Glo 3/7 luminescence, 3 h; percent of clofoctol response, vehicle zero; caspase activation, % (concentration not given with the values); hit rate 0.066% among 330,000; AID 2462, 2010;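 active = over half of replicate activation scores above 10%, or exactly half above 10 with the replicate mean above 10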
NLRP3 yeast inh = NALP3 inflammasome inhibitors in reconstituted yeast, primary screen, luminescence, uHTS; inhibition, % at 10 µM; Yeast reconstituted NLRP3/ASC/caspase-1, beta-gal luminescence, 24 h; hit rate 0.39% among 330,000;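 active = inhibition of 50% or more; inactive = inhibition below 50%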;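 note: plate controls were induced DMSO wells for no effect and uninduced yeast grown without galactose for full effect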
MC4R antagonist = MC4R antagonists of cAMP signaling, primary screen, cell-based, TR-FRET, antagonist arm of biased-ligand search; Melanocortin receptor 4 (Homo sapiens), P32245; MC4R-expressing cells, MTII-stimulated cAMP, LANCE TR-FRET; inhibition, % at 6.5 µM; hit rate 0.48% among 360,000;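 active = inhibition above its plate's cutoff, the mean of tested wells on that plate plus 3 SD, cut at about 29% in these data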;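 note: 0% = Melanotan II alone and 100% = Melanotan II plus saturating MCL0020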
Target sequence (P32245 whole entry, looked up): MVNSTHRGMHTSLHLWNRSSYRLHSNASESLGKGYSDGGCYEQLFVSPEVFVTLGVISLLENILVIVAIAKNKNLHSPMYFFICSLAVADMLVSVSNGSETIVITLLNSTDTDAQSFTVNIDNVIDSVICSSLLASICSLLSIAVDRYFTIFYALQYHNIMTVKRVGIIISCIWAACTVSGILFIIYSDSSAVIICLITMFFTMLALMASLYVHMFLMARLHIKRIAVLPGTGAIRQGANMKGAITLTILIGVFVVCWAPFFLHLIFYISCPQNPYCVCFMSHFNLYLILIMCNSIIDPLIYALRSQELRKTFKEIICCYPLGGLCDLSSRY
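Material: U2OS-MC4R stable cell line | Reagent: Melanotan II challenge after compound preincubation | Doses: One concentration, 6.5 µM nominal | Incubation: 30-min compound preincubation, 1-h Melanotan II challenge, 1-h detection, room temperature | Signal: TR-FRET cAMP assay | Replicates: One well per compound, no replicates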
MC4R barr agon = MC4R agonists recruiting beta-arrestin, primary screen, cell-based, luminescence, agonist arm of biased-ligand search; Melanocortin receptor 4 (Homo sapiens), P32245; U2OS MC4R beta-arrestin complementation; percent of melanotan II response, DMSO zero; activation, % at 8.9 µM; hit rate 0.98% among 360,000; AID 540308, 2011;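 active = activation above a per-plate cutoff, the mean activation of sample wells on that plate plus 3 SD, cut at about 8% in these data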
NALP1 yeast inh = NALP1 inflammasome inhibitors in reconstituted yeast, colorimetric, S. cerevisiae, triplicate retest; S. cerevisiae NALP1/ASC/caspase-1 growth, X-gal OD620, 72 h; inhibition, % at 10 µM; hit rate 0.61% among 280,000; in the data active = inhibition mostly above about 24%, no sharp cut-off; inactive = mostly below about 32%
Starred values were filed as active, the others as inactive; x = not tested or not shown. Rows were chosen to be rich in hits. Some 2.5% of all compounds tested hit in one or more screens of this group.

SMILES | TbMetRS inhib | Bfl-1 A1 inh | NLRP3 yeast inh | MC4R antagonist | MC4R barr agon | NALP1 yeast inh
COc1cc(CNc2ccc3[nH]c(=O)[nH]c3c2)cc(Br)c1OCc1ccccc1F | 0 | 0 | 29 | -2 | 4 | 16
CCCCn1c(N)c(N(CC(C)C)C(=O)CSc2nnc(-c3ccc(Cl)cc3)o2)c(=O)[nH]c1=O | 0 | -1 | -2 | 13 | -1 | x
COc1ccc([N+](=O)[O-])cc1N(CC(=O)N1CCOCC1)S(C)(=O)=O | 0 | 1 | 8 | 17 | 0 | 42*
COc1ccc(C(C[N+](=O)[O-])C2(c3ccc(OC)c(OC)c3)C(=O)c3ccccc3C2=O)cc1 (centres undefined) | -2 | -5 | x | -8 | 0 | 104*
O=C(C#Cc1ccccc1)c1ccco1 | 0 | -2 | -28 | -2 | -2 | 44*
Cc1cc(-c2nnc(SCC(=O)Nc3ccccc3C(F)(F)F)o2)c(C)n1-c1ccccc1 | -1 | 0 | 7 | 2 | -2 | 44*
Cc1ccccc1OCc1nnc(SCC(=O)Nc2ccc3nc(SCC(=O)NC(C)(C)C)sc3c2)n1C | -1 | 1 | 18 | 0 | 11* | x
CSc1nc(/C=C2\C=Nc3ccccc32)c(O)n1C | 2 | 1 | 30 | 1 | -1 | 34
C=C1C(=O)C=C2CN(C(=O)c3ccccc3)[C@@](Cc3ccc(F)cc3)(C(=O)OC)[C@@H]12 | 0 | 0 | 31 | 25 | -2 | 63*
COc1ccc(Cl)cc1NC(=O)C1COc2ccccc2O1 (centres undefined) | -1 | 1 | 28 | 7 | -1 | 5
O=C(COC(=O)/C=C/c1ccccc1Cl)NC(=O)NCc1ccccc1 | 0 | 0 | 14 | -2 | 8.4* | x
CSCC[C@H](NC(=O)[C@H](Cc1ccccc1)n1c(=O)[nH]c2ccccc2c1=O)C(=O)NCC1CCC(C(=O)O)CC1 (some centres undefined) | 1 | 1 | 12 | 13 | 0 | 23
CCC(C(=O)NCc1ccc(F)cc1)N(Cc1cccs1)C(=O)c1snc(C(N)=O)c1N (centres undefined) | 0 | 0 | 21 | -2 | 1 | -1
CCN(CC)CCn1c(NCc2ccccn2)nc2ccccc21 | -1 | 0 | 5 | 14 | 2 | 42*
CCOC(=O)N1CCN(c2c(NCCCN(CC)CC)c(=O)c2=O)CC1 | -1 | 0 | 12 | 1 | -1 | 45*
O=C(NCC(=O)N(c1cccc(F)c1)C(C(=O)NC1CCCC1)c1ccncc1)c1cccs1 (centres undefined) | 0 | -1 | 11 | 0 | -2 | 3
COC(=O)NCC(c1ccco1)N1CCN(c2ccc(F)cc2)CC1 (centres undefined) | 0 | 1 | 10 | 0 | -2 | 10
Cc1c(C(=O)OCC(=O)Nc2ccc(N3CCOCC3)cc2)oc2ccccc12 | -1 | 1 | 20 | -2 | 9.2* | x
Cc1ccc2c(c1)CCCN2C(=O)c1cccs1 | -1 | 0 | 36 | 1 | 0 | x
O=Nc1c(-c2ccccc2)cc2ccccn12 | -1 | -1 | 32 | -31 | 1 | 38*
CCCCn1c(N)c(N(CCOC)C(=O)COC(=O)COc2ccccc2C#N)c(=O)[nH]c1=O | -1 | 1 | 15 | -2 | -3 | x
Cn1ncc(S(=O)(=O)Cc2ccccc2)c(Cl)c1=O | 0 | 0 | 17 | -2 | -1 | 108*
CCOC(=O)C1CCN(C(=O)CN(c2ccc3c(c2)OCCO3)S(=O)(=O)c2ccccc2)CC1 | 0 | 0 | 2 | 2 | 1 | x
CC(C)(C)c1ccc(OCc2cnc(Cl)s2)cc1 | 0 | 0 | 28 | 27 | 9.3* | 8
COc1ccc(Cc2nnc(SCC(=O)c3c(N)n(C4CC4)c(=O)[nH]c3=O)o2)cc1 | 0 | -1 | 5 | 2 | -1 | x
SMILES | TbMetRS inhib | Bfl-1 A1 inh | NLRP3 yeast inh | MC4R antagonist | MC4R barr agon | NALP1 yeast inh
CCOC(=O)c1ccc(-c2ccc(/C=N/NC(=O)CN(c3cccc(C)c3)S(C)(=O)=O)o2)cc1 | -1 | 17* | -5 | 9 | -2 | 18
CC1(C)COC(/C=C/c2ccc([N+](=O)[O-])cc2)=N1 | 1 | 1 | x | 14 | -3 | 89*
CCOC(=O)/C(=C\c1cccnc1)C(=O)c1cc(C(C)=O)c(Nc2ccccc2)s1 | 0 | 22* | 27 | -17 | -4 | 5
O=C(CCN1CCCO1)N1CCCC(Nc2cccc(F)c2)C1 (centres undefined) | 0 | x | x | -2 | -1 | x
CC1CCc2c(sc(NC(=O)c3c([N+](=O)[O-])cnn3C)c2C(N)=O)C1 (centres undefined) | 0 | 0 | 1 | 9 | -6 | -1
COc1ccc(C(=O)N/C(=C\c2cn(C)c3ccccc23)C(=O)N2CCN(C)CC2)cc1OC | 0 | -1 | 23 | -4 | -1 | 5
CCN(CC)C(=O)Oc1ccc(Cl)c2cccnc12 | -1 | 2 | 14 | -1 | 0 | 1
CN(CC(=O)Nc1cccc(F)c1)C(=O)c1ccc(C2SCCS2)cc1 | 0 | 0 | -3 | 9 | -2 | x
O=C1C=CC(=Nc2ccc3c(c2)Cc2ccccc2-3)O1 | 0 | x | x | -6 | -1 | x
CC(CN1CCOCC1)OC(=O)C1COc2ccccc2O1 (centres undefined) | -1 | 0 | 7 | 8 | -1 | 28*
CCOc1ccc(N2C(=O)/C(=C/c3cccs3)N(CC(=O)OC)C2=S)cc1 | 0 | 1 | -2 | 4 | 20* | -3
O=C1N[C@H]2CC=C[C@H]2Nc2ccccc21 | 0 | x | x | 8 | 0 | x
CCCN(CCC)Cc1c(C(=O)N/N=C/CCc2ccccc2)nnn1-c1nonc1N | 0 | 1 | -1 | 9 | 9.2* | 3
COCCN1C(=O)COc2ccccc2C1C(=O)NC1CCCCC1 (centres undefined) | 1 | x | x | x | x | x
Cc1cc(N2CCCCC2)nc2ccccc12 | -1 | 0 | 14 | -1 | -3 | 11
CC(C)Nc1ncnc2c1ncn2[C@H]1CN(Cc2ccc(Cl)cc2)C[C@@H](CO)O1 | 0 | x | x | 1 | -1 | x
NS(=O)(=O)c1ccc(CCNC(=O)CSc2ccsc2[N+](=O)[O-])cc1 | -1 | 1 | 5 | -3 | 1 | 18
Clc1ccccc1-c1nn2c(COc3ccccc3)nnc2s1 | 0 | 2 | 21 | 16 | 0 | 40*
Cc1noc(C)c1CSCC(=O)N(C)CC(=O)Nc1ccc(Cl)c(Cl)c1 | 1 | 9.7* | -5 | -1 | -3 | x
c1ccc2c(Nc3nc(N4CCOCC4)c4ccccc4n3)cccc2c1 | 0 | 0 | 47 | 0 | 0 | 91*
